UBC13 polyUb: human UBC13 polyubiquitination inhibition; UBC13 polyubiquitin chain formation, TR-FRET; inhibition, % at 20 µM; 0.47% of 330,000 active; AID 485273; in the data active = inhibition above about 45%, passing the limit was not always enough; inconclusive = no clear call, values can overlap the other calls
T cruzi repl: blocks replication of Trypanosoma cruzi. T. cruzi beta-gal in NIH3T3, luminescence, 90 h. inhibition, % (no concentration beside the values). 1.4% of 300,000 active. AID 1885;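 active = mean inhibition across valid replicates above about 55%, limit read from the data; inconclusive = mean below that limit but half or more replicates reach it; inactive = mean below it, under half of replicates reach it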;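 note: signal also drops with host cell toxicity which is not excluded here; higher percent means less beta-gal luminescence so fewer parasites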
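Assay system: NIH/3T3 host cells with β-galactosidase reporter T. cruzi; input: 5,000 host fibroblasts per well; compound: single 50 nL compound addition per well in DMSO; timing: ≥90 h infection period, 3 h prior cell attachment; measured by: GalScreen β-gal luminescence, detergent lysis, 60 min; evaluation: percent inhibition of parasite-derived β-gal signal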
AI-2 QS modul: modulators of Vibrio harveyi AI-2 quorum sensing system | AID 2094 | activity change, % at 7.5 µM | 0.4% of 300,000 active | Vibrio harveyi JMH597 AI-2 luminescence/OD600 ratio, 9 h; active compounds read low; strain lacks LuxN and CqsS sensors; 0 = neutral-control median; in the data active = activity change below about -75%, passing the limit was not always enough; inconclusive = no clear call, values can overlap the other calls;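 note: luminescence divided by OD600 gain over 9 h not by final OD600 alone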
PP1 counter: blocks human PP1-alpha phosphatase, a PP5 counter-screen; AID 2235; purified PP1alpha, OMFP fluorescence; 0.9% of 320,000 active; inhibition, % at 6.7 µM; P62136;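 active = inhibition above the mean inhibition of all tested compounds plus 3 SD, computed separately for each screening campaign, cut at about 15% in these data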
pCIP destab: compounds decreasing mouse p/CIP protein stability; 0.01% of 290,000 active; Q05BA5; F442A p/CIP-EGFP cells, EGFP fluorescence, 16 h; decrease of EGFP signal, % at 10 µM;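 active = EGFP signal decrease of at least 30% at 10 µM or well 3 SD below plate mean, unless failing retest; inactive = the rest, including hits failing retest or dose response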
A number is an active result; i = inactive; ? = inconclusive; nt = no result given. Compounds with a hit are over-represented: about 2.8% of the library has one in this group of screens.

SMILES	UBC13 polyUb	T cruzi repl	AI-2 QS modul	PP1 counter	pCIP destab
c1ccc(COc2ccc(OCCN3CCCC3)cc2)cc1	i	55.2	i	i	i
CC(C)(C)NC(=O)NC(=O)CN1CCN(c2cccc(Cl)c2)CC1	i	i	i	i	i
COc1cc(C(=O)NCCC(C)C)ccc1OCc1ccc(Cl)cc1Cl	i	70	i	i	i
N#Cc1nc(-c2cccs2)oc1NCc1ccccc1	i	i	-91.1	i	i
Cc1cc(N2CCN(C)CC2)nc2ccc(NC(=S)NCCN3CCc4ccccc4C3)cc12	i	56.1	i	i	i
CCOC(=O)C1=C(O)/C(=C/c2ccc(OCC(=O)O)c(OCC)c2)SC1=Nc1ccccc1	i	i	i	i	i
O=C(CCCN1C(=O)/C(=C/c2ccccc2Cl)SC1=S)NNC(=O)c1ccccc1Cl	i	i	i	17.4	i
CC(=O)N(C(C)=O)c1ncnc2c1c(-c1ccc(Cl)cc1)nn2C(C)(C)C	i	61.1	i	i	i
Cc1ccc(C)c(S(=O)(=O)NCCC(=O)N2CCCC(C(N)=O)C2)c1 (stereo unspecified)	i	nt	nt	i	nt
Clc1ccc(OCCn2ccnc2)c2ccccc12	i	70	i	i	i
CCCCC(CC)C(=O)Nc1cc(C(=O)NCCC)ccc1N1CCC2(CC1)CC(c1ccccc1)=NO2 (stereo unspecified)	i	i	i	i	i
O=C(COC(=O)c1c2c(nc3ccccc13)/C(=C\c1cccs1)CCC2)Nc1ccccc1	i	74	i	i	i
CCCCOc1ccc(CN2CCSCC2)cc1	i	i	i	nt	i
CCCc1ccc(-c2ccc(/C=C/C(=O)O)cc2)nc1	nt	i	i	i	i
COCCCN1C(=O)C(O)=C(C(=O)c2ccc(C)o2)C1c1cccc(Br)c1 (stereo unspecified)	i	i	i	18.2	i
CCN(CC)CCOCCOc1cc(C)c(Cl)c(C)c1	i	64	i	i	i
CC(=O)Nc1ccc(NC(=O)CSc2nnnn2-c2ccc(F)cc2)cc1	i	i	i	i	i
CCOC(=O)C1=C(N)Oc2cc(O)ccc2C1c1ccc([N+](=O)[O-])cc1 (stereo unspecified)	i	57.1	i	i	i
CC(=O)N1CCOc2ccc(S(=O)(=O)NCc3ccc(F)cc3)cc21	i	i	i	i	i
N=c1c2c(n(Cc3cccc(Cl)c3)c3c1CCC3)CCCC2	i	58	i	i	i
CC(C)Cc1nnc(NC(=O)CCC(=O)NC2CCCC2)s1	i	i	i	i	i
CCOc1ccc(NC(=O)CSc2nnc(C)n2Cc2ccccc2)cc1	i	i	i	16.3	i
Cc1cc(O)c(-c2n[nH]c3c2C(c2cccc(O)c2)N(Cc2cccnc2)C3=O)cc1Cl (stereo unspecified)	i	i	i	17	i
O=C(Nc1ccccc1)Nc1ccc(Cl)c([N+](=O)[O-])c1	i	i	-102	i	i
COCCCn1c(=N)c(C(N)=S)cc2c(=O)n3cccc(C)c3nc21	i	68.0	i	i	nt
SMILES	UBC13 polyUb	T cruzi repl	AI-2 QS modul	PP1 counter	pCIP destab
CCCCOC(=O)Oc1ccc2c(=O)c(Oc3cccc(C)c3)coc2c1	i	i	-76.9	i	i
O=C(NCCS(=O)(=O)N1CCN(c2ccccc2F)CC1)c1ccc(Br)cc1	i	i	i	i	i
O=C(Nc1c2c(nn1-c1ccccc1)CS(=O)(=O)C2)c1ccc2c(c1)OCO2	i	i	i	i	i
O=C(NNC(=O)c1cnccn1)c1ccc(Cl)c(Cl)c1	i	i	-287.9	i	i
Cc1ccc(SCC(=O)O/N=C(\N)c2cccnc2)cc1	i	i	i	i	i
COc1ccc2nc(C)cc(Nc3ccc(N4CCN(C)CC4)cc3)c2c1	i	i	i	i	i
Cc1cccc(C)c1NC(=O)CN1C(=O)S/C(=C\c2cccn2-c2cccc(C(=O)O)c2)C1=O	i	i	i	i	i
CCc1nnc(NC(=O)Nc2ccc(OC)cc2)s1	i	i	i	i	i
Cc1cc(N2CCN(c3ccccc3)CC2)nc(NCc2ccccc2)n1	i	55	nt	i	i
COc1ccc(S(=O)(=O)Nc2cccc(SC)c2)cc1C(=O)N1CCOCC1	i	i	i	i	i
CN1CCN(NC(=O)c2cccc(C(F)(F)F)c2)CC1	i	i	i	i	i
C#CCOCCOCCOCCNc1nc(N2CCN(C(=O)[C@H](CCCCN)n3cc(C(N)CO)nn3)CC2)nc(N2CCN(C(=O)[C@H](CCC(=O)O)n3cc(C(N)CC(C)C)nn3)CC2)n1 (stereo partly specified)	i	i	i	nt	i
CC1CC(C)CN(C(=O)c2cccc(N3C(=O)c4ccccc4C3=O)c2)C1 (stereo unspecified)	i	nt	nt	i	nt
Cc1c(Cl)c(C(F)(F)F)nn1CC(=O)NCc1ccco1	i	i	i	i	i
COc1ccc(C(=O)N/C=C/n2cnc3cc(C(F)(F)F)ccc32)cc1	i	i	i	i	i
Cc1cc(C)nc(NC(=O)c2ccccc2O)n1	i	i	i	i	i
C/C(=N\NC(=O)c1cc(-c2cccc(OC(C)C)c2)nc2ccccc12)c1cccnc1	i	63.5	i	nt	i
Cc1ccccc1-n1nnnc1SCc1csc(-c2ccccc2)n1	i	i	i	i	i
C=CCN(C(=O)CCc1ccccc1OC)c1nc(-c2ccc(S(C)(=O)=O)cc2)cs1	i	66	i	i	i
Cc1ccc2nc3c(cc(C(N)=S)c(=N)n3CCCOC(C)C)c(=O)n2c1	i	63.8	i	i	i
OCc1ccnc2c(O)cccc12	i	57	i	i	i
O=C(N/N=C\c1ccc([N+](=O)[O-])s1)C1COc2ccccc2O1 (stereo unspecified)	i	i	-86	i	i
CCc1ccccc1NC(=O)Cn1nnc(C(=O)NCc2cccc(OC)c2)c1N	i	i	i	i	i
Cc1cc2ccccc2n1CCNC(=O)COc1ccccc1	i	58	i	i	i
Cc1ccc(-n2nnnc2C(Cl)c2nnnn2-c2ccc(C)cc2)cc1	nt	55	i	nt	i
CCN(CC)S(=O)(=O)c1cc(NC(=O)CO/N=C(\N)c2ccccc2Cl)ccc1C	i	nt	nt	i	nt
COc1ccc2[nH]c(=O)c(CN(C3CCCCC3)C(c3nnnn3Cc3ccco3)C(C)C)cc2c1 (stereo unspecified)	i	i	i	20.5	i
CCc1ccc(N=C2NC(=O)/C(=C/c3cc(OC)c(OC)c(OC)c3)S2)cc1	i	i	nt	i	i
CN(C)C(=S)Nc1nc2ccccc2s1	nt	56.5	i	nt	i
COc1ccc(OC)c(Nc2nc(N(C)c3ccccc3)nc(N)c2[N+](=O)[O-])c1	i	69	i	i	i

Screening data from PubChem.
